Measured values collected from several papers.
Lines come from different studies, so protocols differ.
Target: D(3) dopamine receptor (DRD3, Homo sapiens, UniProt P35462)
Tested at: 10 µM

| Structure (SMILES) | assay | inhibition [%] |
| --- | --- | --- |
| CCCNc1nc2ccccc2n1Cc1ccc(Cl)cc1 | ligand displacement | 40.8 |
| CN([C@@H]1CCc2c(CC(=O)O)c3ccccc3n2C1)S(=O)(=O)c1ccc(F)cc1 | ligand displacement | -4.25 |
| O=C(c1ccc(F)cc1)N(Cc1ccccc1)C1CCCCC1 | cell-free assay | 8 |
| Nc1nonc1C(=O)NCCNCc1cccc(OCc2ccccc2F)c1 | enzyme activity, inhibitor | 4.3 |
| CCN(CC)c1ccc(C2Nc3ccc(C(=O)c4ccccc4)cc3NC3=C2C(=O)CC(C)(C)C3)cc1 (stereo not shown) | ligand displacement, radioligand | 12 |
| COc1ccc(-c2ccc(CNCC(O)c3ccccc3)o2)cc1Cl (stereo not shown) | enzyme activity, inhibitor | 12.1 |
| CCN(Cc1ccccc1C(F)(F)F)C(=O)C1CCN(S(=O)(=O)c2ccc3[nH]ncc3c2)CC1 | ligand displacement, radioligand | 23 |
| N#Cc1cc(Cn2c(N3CCCC3)nc3ccccc32)ccc1F | ligand displacement | 39.3 |
| N#CN1CC[C@H](C(=O)Nc2nc3c(s2)CN(C(=O)CN=[N+]=[N-])CC3)C1 | ligand displacement | -2.14 |
| COc1cccc(N2CCN(C3CC(=O)N(c4cccc(OC)c4)C3=O)CC2)c1 (stereo not shown) | enzyme activity, inhibitor | -37.6 |
